Measurements published in paper PMC12164861 (Drug Design, Development and Therapy, 2025).

Experiments:
albumin = settings: cited from earlier work
[1] = Teicoplanin steady-state plasma trough concentration; format: in vivo, human; settings: for teicoplanin Cmin: median (interquartile range)
In short: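 Retrospective cohort of adult ICU patients (Jan 2018–Dec 2023) under therapeutic drug monitoring of the test compound. Venous blood was drawn just before the next dose after at least 6 doses (steady state). Total plasma concentration was measured by HPLC, linear range 3.125–100.0 µg/mL. Target was Cmin ≥ 15.0 μg/mL. Non-normal data are given as median (interquartile range), counts as rate (%).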

[2] = cited from earlier work

Q: Which albumin binding (albumin) does the source give for CC[C@H](C)C[C@H](C)CCCCCCCCC(=O)N[C@H]1C[C@@H](O)[C@@H](NCCN)NC(=O)[C@@H]2[C@@H](O)CCN2C(=O)[C@H]([C@H](O)CCN)NC(=O)[C@H]([C@H](O)[C@@H](O)c2ccc(O)cc2)NC(=O)[C@@H]2C[C@@H](O)CN2C(=O)[C@H]([C@@H](C)O)NC1=O [Caspofungin] here?
A: The albumin binding was “≈ 97%”.

Q: For C[C@@H](c1ncncc1F)[C@](O)(Cn1cncn1)c1ccc(F)cc1F [voriconazole], which albumin binding (albumin) is on record?
A: The albumin binding was 58%.

Q: Which “percentage of teicoplanin Cmin >30.0 μg/mL” value ([1]; all values (64/404)) does the source give for Teicoplanin here?
A: Its value is 15.8%.

Q: What about the “teicoplanin Cmin” value ([1]; patients who did not use caspofungin) of the same molecule?
A: Its value is 19.67 (12.38, 25.45) μg/mL.

Q: And the “teicoplanin Cmin” value ([1]; patients who did not use voriconazole)?
A: The value was 19.74 (13.22, 26.18) μg/mL.

Q: What about the “teicoplanin Cmin” value ([1]; patients who used caspofungin) of the same molecule?
A: The value was 20.12 (14.67, 26.68) μg/mL.

Q: And the “teicoplanin Cmin” value ([1]; patients who used voriconazole)?
A: The value was 18.48 (10.84, 24.24) μg/mL.

Q: What about the “percentage of teicoplanin Cmin >30.0 μg/mL” value ([1]; patients with fungal co-infection) of the same molecule?
A: The value was 20.3%.

Q: What about the “percentage of teicoplanin Cmin >30.0 μg/mL” value ([1]; patients without fungal infection) of the same molecule?
A: The value was 12.0%.

Q: What about the “percentage of teicoplanin Cmin reaching the target (≥15.0 μg/mL)” value (shortened to “percentage … (≥15.0 μg/mL)”) ([1]; year 2018 (12/50)) of the same molecule?
A: Its value is 24.0%.

Q: And the “percentage … (≥15.0 μg/mL)” value ([1]; year 2019 (11/18))?
A: Its value is 61.1%.

Q: What about the “percentage … (≥15.0 μg/mL)” value ([1]; year 2020 (26/40)) of the same molecule?
A: Its value is 65.0%.

Q: What about the “percentage … (≥15.0 μg/mL)” value ([1]; year 2021 (34/49)) of the same molecule?
A: Its value is 69.4%.

Q: And the “percentage … (≥15.0 μg/mL)” value ([1]; year 2022 (66/88))?
A: Its value is 75.0%.

Q: What about the “percentage … (≥15.0 μg/mL)” value ([1]; year 2023 (123/159)) of the same molecule?
A: Its value is 77.4%.

Q: What about the “probability of target attainment (PTA)” value ([2]; model-based simulations, higher-dose regimens (12 mg/kg), MIC up to 0.5 mg/L, elderly critically ill patients with pneumonia) of the same molecule?
A: Its value is “at least 85%”.

Q: What about the “probability of target attainment (PTA) of target Cmin” value ([2]; simulations, standard dosage regimen, critically ill patients with severe renal dysfunction (eGFR ≤30 mL/min/1.73 m²)) of the same molecule?
A: The value was 52.8%.
